According to ChEMBL document CHEMBL3232716, “Tailoring cytotoxicity of antimicrobial peptidomimetics with high activity against multidrug-resistant Escherichia coli” (J Med Chem, 2014):
Values after ≈ are worked out from the molar mass of the structure shown. Square brackets hold non-standard residues; d marks the D form. Peptide text beside a SMILES is read from it. hArg = N=C(N)NCCCC[C@H](N)C(=O)O; Nphe = O=C(O)CNCc1ccccc1

Assays:
Enterococcus faecalis = assay: Antibacterial activity against vancomycin-resistant Enterococcus faecalis ATCC 700221 after 18 hrs by microdilution broth method; format: functional
Outline: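 CLSI broth microdilution. Incubated 35 °C in ambient air for 18 h. MIC taken as the lowest concentration with no visible growth versus the compound-free control. Reported as median and range of three independent biological replicates run on separate days.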

Escherichia coli [1] = assay: Antibacterial activity against NDM-1 producing Escherichia coli clinical isolate 74859898 after 18 hrs by microdilution broth method; format: functional
Escherichia coli [2] = assay: Antibacterial activity against Escherichia coli ATCC 25922 after 18 hrs by microdilution broth method; format: functional
Outline: (§1)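 CLSI broth microdilution. […] Incubated 35 °C in ambient air for 18 h. MIC taken as the lowest concentration with no visible growth versus the compound-free control. Reported as median and range of three independent biological replicates run on separate days.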

Acinetobacter baumannii = assay: Antibacterial activity against multidrug-resistant Acinetobacter baumannii clinical isolate E2-1228625 after 18 hrs by microdilution broth method; format: functional
Escherichia coli [3] = assay: Antibacterial activity against extended-spectrum beta-lactamase producing multidrug-resistant and colistin-susceptible Escherichia coli CTX-M-15 clinical isolate Aar 11 after 18 hrs by microdilution broth method; format: functional
Staphylococcus aureus = assay: Antibacterial activity against methicillin-resistant Staphylococcus aureus ATCC 33591 after 18 hrs by microdilution broth method; format: functional; outline: as §1
HUVEC = assay: Cytotoxicity against HUVEC after 1 hr by MTS/PMS assay; format: cell-based; conditions: Homo sapiens
Outline: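 HUVEC seeded at 15 000 cells/well on collagen-coated wells (0.6 μg/cm2), passage 4–10, grown to ~90% confluence over 21–25 h. Cells exposed to compound (0–2000 μM) in F-12K medium for 1 h at 37 °C. MTS 240 μg/mL with PMS 9.6 μg/mL in HBSS for 1.5–4 h, then A492. Viability referenced to 0.2% SDS and untreated cells; IC50 reported.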

HeLa = assay: Cytotoxicity against human HeLa cells after 1 hr by MTS/PMS assay; format: cell-based
Outline: (§2)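 Monolayers (passage 4–10) grown ~21–25 h to ~90% confluence. Seeding per well: HeLa 8000, HepG2 23 000, NIH 3T3 22 000, IEC-6 16 000, Caco-2 25 000. Cells washed with HBSS/10 mM Hepes pH 7.4 and exposed 1 h at 37 °C, 50 rpm, to compound 0–2000 μM in culture medium. MTS 240 μg/mL/PMS 2.4 μg/mL for 1.5–4 h, A492. Viability referenced to SDS and untreated controls; IC50 from one biological replicate in triplicate.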

Caco-2 = assay: Cytotoxicity against human Caco2 cells after 1 hr by MTS/PMS assay; format: cell-based; conditions: Caco-2, 1 h; outline: as §2
HepG2 = assay: Cytotoxicity against human HepG2 cells after 1 hr by MTS/PMS assay; format: cell-based; conditions: HepG2, 1 h; outline: as §2
[4] = Hemolytic activity in human RBC after 1 hr; format: ADME, cell-based; conditions: Erythrocyte
Outline: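 Fresh human erythrocytes washed in PBS pH 7.4. A 0.5% v/v suspension was mixed 1:1 with 2-fold dilutions of compound (8–1024 μM) and incubated 1 h at 37 °C, then centrifuged. Supernatant hemoglobin read at OD414. Melittin 400 μg/mL set 100% lysis and PBS set 0%. Value is the concentration giving 50% lysis.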

[5] = Cytotoxicity against rat IEC-6 cells after 1 hr by MTS/PMS assay; format: cell-based; conditions: IEC-6, 1 h; outline: as §2
Enterococcus faecium = assay: Antibacterial activity against vancomycin-resistant Enterococcus faecium ATCC 700221 after 18 hrs by microdilution broth method; conditions: ATCC 700221, 18 h
[6] = Cytotoxicity against mouse NIH/3T3 cells after 1 hr by MTS/PMS assay; format: cell-based; conditions: NIH3T3, 1 h; outline: as §2
[7] = Binding affinity to synthetic POPC/POPG liposomal membrane at 20 uM by circular dichroism analysis; format: physicochemical; conditions: artificial membrane
Outline: (§3)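 CD spectra recorded with 20 μM test compound and 2 mM liposomes in 10 mM Tris buffer, pH 7.5. Liposomes were roughly 100 nm: POPC/POPG 7:3 (bacterial model) or POPC/POPG/cholesterol 5:3:2 (mammalian model). Lipid concentration was standardized by enzymatic phospholipid colorimetric assay.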

[8] = Binding affinity to cholesterol containing synthetic POPC/POPG liposomal membrane at 20 uM by circular dichroism analysis; format: physicochemical; conditions: artificial membrane; outline: as §3
[9] = clinical isolate 74859898, 18 h
[10] = clinical isolate E2-1228625, 18 h

Compound	IC50 (HUVEC)	IC50 (HeLa)	IC50 (Caco-2)	MIC (Escherichia coli [1]; [9])	IC50 (HepG2)	IC50 [4]	IC50 [5]	MIC (Escherichia coli [2]; ATCC 25922, 18 h)	MIC (Acinetobacter baumannii; [10])	MIC (Escherichia coli [3]; CTX-M-15, 18 h)	MIC (Staphylococcus aureus; ATCC 33591, 18 h)	MIC (Enterococcus faecium)	IC50 [6]	Activity [7]	Activity [8]	other results
GENTAMICIN																MIC (Enterococcus faecalis): > 128 µM; MIC (Escherichia coli [1]): > 128 µM; MIC (Escherichia coli [2]): 0.25 µM; MIC (Acinetobacter baumannii): > 128 µM; MIC (Escherichia coli [3]): 32 µM; MIC (Staphylococcus aureus): 0.5 µM
CC(=O)N[C@@H](CCCCN)C(=O)N(CC(=O)N[C@@H](CCCCNC(=N)N)C(=O)N(CC(=O)N[C@@H](CCCCN)C(=O)N(CC(=O)N[C@@H](CCCCNC(=N)N)C(=O)N(CC(=O)N[C@@H](CCCCN)C(=O)N(CC(=O)N[C@@H](CCCCNC(=N)N)C(=O)N(CC(N)=O)Cc1ccccc1)Cc1ccccc1)Cc1ccccc1)Cc1ccccc1)Cc1ccccc1)Cc1ccccc1 (Ac-K[Nphe][hArg][Nphe]K[Nphe][hArg][Nphe]K[Nphe][hArg][Nphe]-NH2)	> 1000 µM	316 µM	> 1000 µM	1 µM (≈ 1.84 µg/mL)	698 µM	> 1020 µM	636 µM	2 µM (≈ 3.67 µg/mL)	64 µM (≈ 118 µg/mL)	2 µM (≈ 3.67 µg/mL)	64 µM (≈ 118 µg/mL)	32 µM (≈ 58.8 µg/mL)	635 µM	Not Active	Not Active	
CC(=O)N[C@@H](CCCCN)C(=O)N(CCC(=O)N[C@@H](CCCCNC(=N)N)C(=O)N(CCC(=O)N[C@@H](CCCCN)C(=O)N(CCC(=O)N[C@@H](CCCCNC(=N)N)C(=O)N(CCC(=O)N[C@@H](CCCCN)C(=O)N(CCC(=O)N[C@@H](CCCCNC(=N)N)C(=O)N(CCC(=O)N[C@@H](CCCCN)C(=O)N(CCC(N)=O)Cc1ccccc1)Cc1ccccc1)Cc1ccccc1)Cc1ccccc1)Cc1ccccc1)Cc1ccccc1)Cc1ccccc1	458 µM	77 µM	353 µM	1 µM (≈ 2.21 µg/mL)	116 µM	> 1020 µM	266 µM	1 µM (≈ 2.21 µg/mL)	4 µM (≈ 8.84 µg/mL)	1 µM (≈ 2.21 µg/mL)	16 µM (≈ 35.4 µg/mL)	16 µM (≈ 35.4 µg/mL)	172 µM	Not Active	Not Active	
